Published values of several laboratories.
Lines come from different studies, so protocols differ.
Target: Amine oxidase [flavin-containing] B (MAOB, Homo sapiens, UniProt P27338)
Effect on: enzyme activity
Mode: inhibitor
Sequence (P27338 1-520, as in one of the studies): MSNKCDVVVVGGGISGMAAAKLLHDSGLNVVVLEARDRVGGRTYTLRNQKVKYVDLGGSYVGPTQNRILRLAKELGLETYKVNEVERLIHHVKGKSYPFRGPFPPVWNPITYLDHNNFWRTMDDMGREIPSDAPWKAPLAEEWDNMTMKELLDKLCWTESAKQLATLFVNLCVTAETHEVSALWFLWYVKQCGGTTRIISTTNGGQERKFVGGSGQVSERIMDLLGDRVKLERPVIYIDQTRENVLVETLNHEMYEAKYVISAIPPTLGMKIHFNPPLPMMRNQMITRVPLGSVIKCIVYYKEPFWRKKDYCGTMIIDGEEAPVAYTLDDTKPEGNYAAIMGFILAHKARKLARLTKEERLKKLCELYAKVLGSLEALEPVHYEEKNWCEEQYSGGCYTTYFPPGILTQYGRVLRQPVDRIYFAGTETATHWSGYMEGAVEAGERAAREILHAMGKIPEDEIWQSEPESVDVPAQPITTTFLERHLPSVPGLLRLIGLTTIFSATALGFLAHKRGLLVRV

SMILES	assay	IC50
Cn1c(=O)c2ccc(C(=O)Nc3ccccc3F)nc2n(C)c1=O	fluorescence	61 nM
O=C(c1ccc(O)cc1O)[C@H](O)[C@@H](O)c1ccc(O)cc1	–	29900 nM
c1ccc(Nc2nccc(-c3cccnc3)n2)cc1	fluorescence	400 nM
COc1cc(/C=C/C(=O)N2CCC(Cc3ccccc3)CC2)ccc1OCc1ccccc1	fluorescence	3800 nM
Cn1c(=O)[nH]c(=O)n2c(CC(=O)Nc3cccc4ccccc34)cnc12	fluorescence	8700 nM
C#CCOc1ccc(/C=C/C(=O)N2CCC(Cc3ccccc3)CC2)cc1OC	fluorescence	320 nM
O=C1C[C@@H](c2cc(O)cc(O)c2)Oc2cc(O)ccc21	–	12100 nM
CCn1c(-c2nc3cc(C(=O)N4CCC[C@@H](N)C4)cc(OC)c3n2C)cc2cccnc21	–	25100 nM
O=C1c2c(O)cc(O)cc2O[C@H](c2ccc(O)cc2)[C@H]1O	–	68100 nM
COc1cccc(CNc2nc3ccc(C)cc3n3cnnc23)c1	fluorescence	180 nM
O=C(/C=C/c1ccc(O)cc1)c1ccc(O)cc1O	–	510 nM
c1ccc(Nc2nccc(-c3ccco3)n2)cc1	fluorescence	510 nM
O=C(Nc1ccc(Br)cc1)c1cc(Cl)ccc1O	–	139 nM
O=C1C[C@@H](c2ccc(O)cc2)Oc2cc(O)cc(O)c21	–	270 nM
O=C(Nc1ccc([N+](=O)[O-])cc1Cl)c1cc2ccccc2o1	–	123 nM
COc1ccc(/C=C/C(=O)N2CCC(Cc3ccccc3)CC2)cc1OC	fluorescence	1100 nM
